High-throughput results: PubChem, several laboratories
BAP1 inh – blocks human BAP1 ubiquitin-AMC hydrolysis. Q92560. recombinant BAP1, Ub-AMC hydrolysis fluorescence kinetic; stronger effect = lower value. activity remaining (% of control), % at 20 µM. 0.48% of 72,000 active. AID 436;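 active = activity remaining at or below 50% of control, provided the compound also passes the data quality filters; inactive = the rest, including low values that fail the filters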;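 also: 100% = DMSO wells rate and 0% = substrate alone blank rate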
RORa activator – activators of human nuclear receptor RORA | 1.5% of 65,000 active | activation, % at 10 µM | AID 560 | CHO-K1 Gal4-RORA LBD luciferase reporter, luminescence; percent increase over mock-subtracted basal signal | P35398;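 active = activation above the mean of all tested compounds plus 3 SD, cut at about 49% in these data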;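 also: 0% = DMSO-treated RORA cells and 100% = added signal equal to DMSO minus mock-transfected cells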
SF-1 act – activates the human nuclear receptor SF-1 | Q13285 | CHO-K1 Gal4-SF-1 LBD luciferase reporter; % increase over DMSO SF-1-specific signal | activation, % at 10 µM | 1.9% of 65,000 active;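 active = activation above the mean activation of all tested compounds plus 3 SD, cut at about 50% in these data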
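Compound – one dose, 10 µM compound, 1% DMSO · Test system – transient Gal4-SF-1 LBD reporter, CHO-K1 · Input – 4,000 cells in each well · Read-out basis – percent activation relative to DMSO median and mock-transfected background · Replicates – single measurement per compound · Technique – steady-glow luciferase luminescence, read after 15 min reagent incubation · Timing – 20 h compound treatment, 37 °C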
Ec RNAP inh – Escherichia coli RNA polymerase inhibition; P0A8V2; E. coli RNA polymerase, fluorescence transcription assay; inhibition, %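 (tested at 10 µM)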; 0.2% of 62,000 active; AID 559; in the data active = inhibition above about 20%;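 also: 0% = enzyme without compound and 100% = no enzyme blank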
Target sequence (P0A8V2 whole entry, looked up): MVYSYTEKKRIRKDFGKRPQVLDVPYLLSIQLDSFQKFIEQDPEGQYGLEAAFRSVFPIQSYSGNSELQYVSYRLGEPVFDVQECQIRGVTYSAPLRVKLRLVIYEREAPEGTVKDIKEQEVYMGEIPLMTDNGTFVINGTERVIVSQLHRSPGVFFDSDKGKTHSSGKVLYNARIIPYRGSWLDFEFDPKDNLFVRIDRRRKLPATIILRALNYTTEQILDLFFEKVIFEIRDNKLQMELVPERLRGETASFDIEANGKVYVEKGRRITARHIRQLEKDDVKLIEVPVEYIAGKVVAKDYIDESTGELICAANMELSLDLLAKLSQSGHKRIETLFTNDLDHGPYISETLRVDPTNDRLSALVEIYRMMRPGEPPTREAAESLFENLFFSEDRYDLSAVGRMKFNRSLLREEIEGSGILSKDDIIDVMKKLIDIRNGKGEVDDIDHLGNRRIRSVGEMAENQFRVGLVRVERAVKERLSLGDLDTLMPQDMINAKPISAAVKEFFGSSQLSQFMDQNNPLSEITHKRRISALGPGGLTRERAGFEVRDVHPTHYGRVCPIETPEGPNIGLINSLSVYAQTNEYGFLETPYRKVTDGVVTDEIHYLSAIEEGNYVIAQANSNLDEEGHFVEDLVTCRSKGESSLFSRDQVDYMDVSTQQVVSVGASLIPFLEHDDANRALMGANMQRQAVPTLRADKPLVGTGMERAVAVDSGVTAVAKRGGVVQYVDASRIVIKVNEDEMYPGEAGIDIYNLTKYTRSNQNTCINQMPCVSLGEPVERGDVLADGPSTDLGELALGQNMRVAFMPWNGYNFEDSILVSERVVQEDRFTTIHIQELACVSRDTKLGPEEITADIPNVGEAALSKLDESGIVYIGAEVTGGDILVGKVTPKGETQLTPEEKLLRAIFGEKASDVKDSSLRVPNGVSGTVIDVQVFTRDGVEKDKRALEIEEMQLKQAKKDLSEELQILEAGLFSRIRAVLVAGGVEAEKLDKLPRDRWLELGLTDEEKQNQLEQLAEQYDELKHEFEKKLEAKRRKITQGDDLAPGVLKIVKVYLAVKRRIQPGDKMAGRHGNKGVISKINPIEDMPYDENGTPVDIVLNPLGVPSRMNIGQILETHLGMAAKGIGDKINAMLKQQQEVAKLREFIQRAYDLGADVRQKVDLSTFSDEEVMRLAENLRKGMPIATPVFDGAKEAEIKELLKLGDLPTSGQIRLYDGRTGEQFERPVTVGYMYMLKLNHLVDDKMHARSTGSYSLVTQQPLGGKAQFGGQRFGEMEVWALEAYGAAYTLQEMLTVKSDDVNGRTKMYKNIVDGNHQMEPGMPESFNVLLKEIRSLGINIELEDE
JNK3 inh – inhibitors of human JNK3 kinase | inhibition, % at 8 µM | P53779 | 0.61% of 60,000 active | purified JNK3 kinase activity, HTS; in the data active = inhibition above about 17%;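 also: 0% = DMSO and 100% = reference inhibitor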
The depositor's hits bear a star; nt = no result given. An excerpt weighted towards active compounds, which were near 3.2% of everything screened.

SMILES	BAP1 inh	RORa activator	SF-1 act	Ec RNAP inh	JNK3 inh
CCOC(=O)N1CCN(C(=O)NC23CC4CC(CC(C4)C2)C3)CC1	113	6	-8	6	2
COc1ccc(N2CCn3c2nc2c3c(=O)n(CCc3ccccc3)c(=O)n2C)cc1	87	-2	-23	0	1
O=C(CC(Nc1ccccc1)C(=O)O)c1ccccc1 (stereo not drawn)	nt	59*	35	8	nt
Cc1ccc(-n2ncc3c2ncn2c(C)nnc32)cc1C	75	60*	21	11	1
CC(=O)c1ccc(C(=O)Nc2nc3c(s2)CCCC3)cc1	128	nt	nt	nt	nt
CCOCC(=O)Nc1nnc(C2CCCCC2)s1	74	50*	20	11	nt
N#CC1=C(SCC(=O)c2ccccc2)NC2=C(C(=O)CCC2)C1c1ccco1 (stereo not drawn)	78	174*	100*	3	58*
Cc1cc(C(=O)NC2=NCCS2)cs1	127	43	53*	7	-4
Cc1cc(NC(=O)c2oc3ccccc3c2C)ccc1-n1cnnn1	79	86*	9	-3	5
CCC(C)c1ccc(O)c(NC(=O)c2cccnc2)c1 (stereo not drawn)	89	-7	-29	0	3
O=C(/C=C/Nc1ccc(F)c(Cl)c1)c1ccco1	53	62*	55*	13	1
COc1ccc(C(=O)c2ccc(OC)c(OC)c2)cc1OC	79	0	-6	10	-1
CS(=O)(=O)N(CC(=O)NCC1CCCO1)c1ccc(Cl)c(Cl)c1 (stereo not drawn)	nt	nt	nt	4	nt
c1ccc2c(c1)NC(c1ccncc1)n1c-2nc2ccccc21 (stereo not drawn)	77	21	31	-15	9
CCOC(=O)c1ccc(NS(=O)(=O)N2CCCCCC2)cc1	85	49*	24	11	2
COc1cccc(C=Nc2ccc3c(c2)OCCO3)c1O	92	3	-8	5	5
Cc1ccccc1NC(=O)c1nc[nH]c1C(=O)NCc1ccccc1	152	-2	12	3	21*
CC(=O)Nc1ccc2c(c1)OCCOCCOc1cc(NC(C)=O)ccc1OCCOCCO2	83	nt	nt	nt	nt
C=CCNc1oc(-c2ccc(OC)cc2)nc1C#N	412	10	57*	2	5
COC(=O)c1sc2ccccc2c1NC(=O)c1nc2ccccc2s1	76	nt	nt	nt	nt
COc1cccc(C2=NOC(C(=O)Nc3cc(OC)c(OC)c(OC)c3)C2)c1 (stereo not drawn)	88	-6	16	-1	81*
CCOc1ccc2noc3c2c1C(=O)c1ccccc1-3	103	12	7	nt	4
N#Cc1ccc(-c2ccco2)nc1SCC(=O)c1ccc(Cl)cc1	nt	5	15	21*	1
CCCOC(=O)Nc1nc2ccccc2o1	97	34	58*	4	0
COc1ccccc1NC(=O)c1nc[nH]c1C(=O)Nc1ccccc1OC	nt	6	2	0	1
SMILES	BAP1 inh	RORa activator	SF-1 act	Ec RNAP inh	JNK3 inh
Cc1c(C(=O)Nc2ccccc2)sc2nc(-c3ccccc3)cn12	50	58*	54*	0	2
Cc1cc(OCC(=O)N2CCCC2)ccc1Cl	90	18	51*	3	6
CC(C)CC(NC(=O)c1ccco1)C(=O)Nc1ccc2c(c1)OCCO2 (stereo not drawn)	102	-8	6	1	2
CCCc1nc(-c2ccc(-c3ccc(F)cc3)cc2)no1	81	18	53*	2	6
CC(C)c1nnc(NC(=O)c2cnccn2)s1	95	32	51*	10	8
CCCn1c(C)cc(C(=O)COc2ncnc3sccc23)c1C	99	7	53*	1	-5
COc1ccc(CCNC(=O)c2cc(-c3cccs3)on2)cc1OC	100	11	29	6	-2
Cc1ncsc1C(=O)Nc1nc2c(s1)CC(C)CC2 (stereo not drawn)	78	56*	62*	nt	5
Nc1c(C(=O)c2cccs2)oc2ccccc12	83	-8	-1	1	-2
COc1ccc(-n2nc3cc(C)c(N)c(Br)c3n2)cc1	100	50*	64*	8	-4
Brc1cc(Br)c2ncnc(N3CCCCC3)c2c1	nt	-10	-11	1	nt
COc1ccccc1-c1noc(-c2ccccc2)n1	137	42	65*	6	2
O=C(NCCC1=CCCCC1)c1cnc2n(c1=O)CCS2	105	34	51*	nt	-2
CCOC(=O)c1cnn2c(C)cc(-c3ccccc3)nc12	130	43	65*	-1	1
CCOc1ccc(NC(=O)c2nnn(CC(=O)Nc3ccccc3OC)c2N)cc1	115	41	-25	5	5
O=C(Cn1cnc2ccccc2c1=O)Nc1ccc(-c2nnc3n2CCCCC3)cc1	113	0	-9	4	30*
O=C(Cc1cn2ccsc2n1)OCc1ccccc1	104	6	11	-1	-3
CCN(Cc1ccccc1)C(=O)CCCOc1ccccc1	121	58*	32	8	-3
O=C(CC1Nc2ccccc2NC1=O)NC1CCCCC1 (stereo not drawn)	78	-7	1	5	1
Cc1ccccc1OCc1nc2c3cnn(C)c3ncn2n1	90	50*	37	1	nt
CCN(CCNC(=O)c1cccc(N2CCCC2=O)c1)c1ccccc1	100	-3	20	3	1
Cc1c(N=CN2CCOCC2)c(=O)n(C)c(=O)n1C	94	-20	-10	2	-6
Clc1cc(Cl)c2nc(N3CCOCC3)sc2c1	110	21	58*	8	-1
CCOc1ccc(NS(=O)(=O)c2ccc(SC)cc2)cc1	143	-25	-1	3	-7
Cc1ccc(Nc2nc(N)nc(CN3CCCCCC3)n2)cc1	82	11	-1	6	1
SMILES	BAP1 inh	RORa activator	SF-1 act	Ec RNAP inh	JNK3 inh
CSc1ccccc1NC(=O)c1cc(-c2cccs2)on1	83	19	23	3	-2
O=C(NC1CC1)c1ccc(-c2nc3ccccc3s2)s1	nt	-81	-79	nt	-3
Cn1c(=O)n(Cc2ccccc2)c(=O)c2c1nc1n2CCCN1C1CCCCC1	102	1	0	3	5
Cn1c(Cn2cnc3ccccc32)nc2ccccc21	81	-23	-6	0	-7
CNc1sc(C(=O)c2cccs2)c(N)c1-c1nc2ccccc2s1	50	32	79*	-1	0
CNC(=O)c1[nH]cnc1C(=O)Nc1cccc(OC)c1	71	-8	12	1	18*
COc1ccc(NC(=O)c2cc(C(C)C)on2)cc1OC	114	43	7	4	-5
COc1cc(NC2c3ccccc3C(=O)N2c2ccc(C)cn2)cc(OC)c1OC (stereo not drawn)	86	20	43	-4	4
N#CC(c1nc2ccccc2nc1N1CCCC1)S(=O)(=O)c1cccs1 (stereo not drawn)	62	-16	15	7	3
